Source: PubChem
FN deposit inh – fibronectin deposition inhibition; AH1F fibroblasts, Alexa488-fibronectin deposition fluorescence, overnight; AID 743247; 0.086% of 350,000 active; inhibition, % at 12.6 µM;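 active = mean inhibition across replicates of 30% or more, regardless of how many single replicates reach that level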;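 also: positive control wells lacked labelled fibronectin entirely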
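Material: AH1F fibroblast monolayer depositing Alexa488-labelled fibronectin into matrix / Amount: 10000 AH1F cells per well / Signal: fluorescence 485/525 nm / Medium: DMEM, 2% serum / Compound: single dose, pinned / Incubation: 1 h cell adhesion before compound, then overnight fibronectin incubation / Reagent: Alexa488-FN, 24 nM final / Read-out: inhibition of fibronectin deposition signal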
TWEAK-Fn14 inh – blocks TWEAK-Fn14 interaction in a reporter cell assay. TWEAK-stimulated Fn14 reporter cells, luciferase luminescence, 8 h. 2% of 360,000 active. inhibition, % at 10 µM; in the data active = inhibition above about 50%
LGR2 antag – inhibitors of bursicon-induced Drosophila LGR2 receptor cAMP signaling. HEK293 LGR2, CRE-luciferase, bursicon-stimulated, 4 h. inhibition, % at 9.99 µM. 0.35% of 380,000 active. AID 720647;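 active = drop in luminescence signal, shown as inhibition above about 50% in the replicate tests, limit read from the data, passing the limit was not always enough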;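 also: agonist challenge used bursicon conditioned medium at about half maximal strength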
TROY signal inh – TROY signaling inhibition; inhibition, % at 10 µM; 0.98% of 360,000 active; AID 1347056; Q293 LMP1-TROYcd NF-kB luciferase reporter, 4 h;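 active = compounds whose plate-normalised and pattern-corrected inhibition of the luciferase reporter signal at the single screening dose is 50% or more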
XiGFP reactiv – reactivates the inactive X chromosome in mouse fibroblasts; XiGFP mouse fibroblasts, % GFP-positive cells imaging, 3 d; cells co-treated with 5-aza-dC sensitizer; scaled so ellipticine positive control = 100%; activation, % at 7.58 µM; 0.055% of 360,000 active;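 active = mean normalized replicate activation at least 10% and every replicate at or above 10%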;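 also: 0% = median of on-plate neutral control wells and 100% = ellipticine 6 µM median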
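Material: SV40-immortalized XiGFP fibroblast cells, line 68-5-11 | Buffer or medium: DMEM containing 5-aza-dC | Dosing: One concentration, pinned | Times: 3 d treatment, 15 min room-temperature fixation | Controls: Ellipticine 6 µM positive control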
EWS-Fli block – blocks EWS/Fli oncoprotein-driven transcription; A673 NR0B1-luciferase reporter, viability-normalised; inhibition, % at 12.6 µM; 0.67% of 350,000 active;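 active = mean inhibition of at least 50% after viability correction, with every replicate also passing that limit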;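 also: firefly luciferase signal divided by Alamar Blue viability fluorescence both relative to DMSO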
The depositor's hits bear a star; · = no result shown; ! = a repeat was not active. Compounds with a hit are over-represented: about 2.3% of the library has one in this group of screens.

SMILES	FN deposit inh	TWEAK-Fn14 inh	LGR2 antag	TROY signal inh	XiGFP reactiv	EWS-Fli block
C/C=C/c1ccc([C@@H]2[C@H](CO)N(Cc3ccccn3)[C@H]2CNC(C)=O)cc1	-9	·	6	·	0	-1
O=[N+]([O-])c1ccc2nc(/C=C/c3ccc(Cl)cc3)[nH]c2c1	0	76*	-20	71*	·	·
COc1ccc(S(=O)(=O)NCCSCc2ccco2)cc1	·	72*	24	·	·	·
CN(C)CCCN(C(=O)CCS(=O)(=O)c1ccccc1)c1nc2cc3c(cc2s1)OCO3	·	69*	22	56*	5	·
Cc1ccccc1C(=O)Oc1cc(N)n(S(=O)(=O)c2ccccc2)n1	-3	55*	3	25	0	-30
COCCNC(=O)C[C@@H]1C[C@@H]2c3cc(NC(=O)Nc4ccccc4F)ccc3O[C@@H]2[C@H](CO)O1	-6	·	-3	·	0	-9
Cc1ccc(NC(=O)CC2Nc3ccccc3NC2=O)cc1Cl (stereo unspecified)	·	6	·	·	·	·
Cc1ccccc1N=Cc1ccc[nH]1	2	13	6	2	0	-1
COCC(C)n1c(C)cc(C(=O)COC(=O)c2oc3ccccc3c2C)c1C (stereo unspecified)	·	-6	·	7	·	·
COC(=O)c1ccc(C(NC(=O)c2cccnc2)NC(=O)c2cccnc2)cc1	13	59*	8	32	0	-2
O=C(CN(c1ccccc1F)S(=O)(=O)c1ccccc1)Nc1ccc2c(c1)OCCO2	·	75*	-7	45	0	·
CCCNC(=O)C[C@@H]1C[C@H]2c3cc(NC(=O)COC)ccc3O[C@H]2[C@H](CO)O1	·	·	-3	·	0	-3
Cc1ccc(-c2cc(C(F)F)n3ncc(C(=O)N4CCCc5ccccc54)c3n2)cc1	-8	-5	·	2	·	·
COc1ccccc1NC(=O)N1CC(=O)N2[C@H](CO)[C@@H](c3ccc(-c4cccc(C)c4)cc3)[C@@H]2C1	-1	·	6	·	0	3
O=C(CCc1nc(-c2ccc(Cl)cc2)no1)NCc1ccccc1CN1CCOCC1	10	0	-10	84*	0	4
O=C(NCCc1ccc([N+](=O)[O-])cc1)c1ccccc1	11	-9	-23	-8	1	-34
CC(C)Cn1c(N)c(C(=O)COC(=O)CC23CC4CC(CC(C4)C2)C3)c(=O)n(C)c1=O	·	73*	·	59*	·	·
CN(C)CC(=O)N1[C@@H]2c3ccc(-c4ccc(F)cc4)c(=O)n3C[C@@H]2[C@@H](CO)[C@@H]1C(=O)NC1CCCC1	·	·	8	·	0	-5
CCOC(=O)c1ccc(NC(=O)NCCc2cnc[nH]2)cc1	-6	60*	-5	0	0	-24
Cc1nn2cc(-c3ncc(C(F)(F)F)cc3Cl)cnc2c1Br	-6	51*	-28	56*	0	20
CCn1cc(/C=C(\NC(=O)c2ccc(C)cc2)C(=O)NCCCN2CCOCC2)c2ccccc21	5	-10	-8	-29	0	-5
N#C/C(=N\Nc1ccc(Cl)cc1)C(N)=S	-10	60*	50	64*	0	-18
O=C(C1CCCC1)N1CC(=O)N2[C@@H](CO)[C@H](c3ccc(C#CCc4ccccc4)cc3)[C@@H]2C1	5	·	23	·	0	-1
O=C(Nc1ccccc1)c1cc(C2CCCN(C(=O)C/C=C/c3ccccc3)C2)on1 (stereo unspecified)	1	7	-40	7	0	-15
CCCCCCCCCCn1ccc(=N)cc1	4	33	36	48	0	58*
SMILES	FN deposit inh	TWEAK-Fn14 inh	LGR2 antag	TROY signal inh	XiGFP reactiv	EWS-Fli block
CC(C)(C)c1ccc(Nc2n[nH]c3ccccc23)cc1	-12	53*	-27	53*	0	-63
CC(=O)c1c(NCCc2ccccc2)nc(=S)n(-c2ccccc2)c1C	13	-21	71*	-4	0	30
COc1ccc(NC(=O)N(C)C[C@H]2OCc3ccccc3-c3ccccc3C(=O)N([C@@H](C)CO)C[C@@H]2C)cc1	-13	·	·	·	0	·
COc1cccc(/C=N/NC(=O)c2nnn(-c3nonc3N)c2C(C)C)c1OCc1ccc(F)cc1	·	63*	·	62*	·	·
O=C(Nc1ccc(N2CCN(C(=O)c3ccc(Cl)cc3)CC2)cc1)c1ccc([N+](=O)[O-])o1	8	33	46	7	0	67*
COCC(=O)N1CC(=O)N2[C@H](CO)[C@H](c3ccc(C#CC4CC4)cc3)[C@H]2C1	-15	·	-1	·	0	-21
CCOC(=O)c1sc(NC(=O)CSc2n[nH]c(-c3ccccc3)n2)c(C#N)c1C	·	-8	·	65*	·	·
CC(C)NC(=O)Nc1ccc2c(c1)C(=O)N([C@@H](C)CO)C[C@@H](C)[C@@H](CN(C)C(=O)Nc1ccccc1)OCCCC[C@@H](C)O2	-1	·	-20	·	0	·
CC=Cc1ccc2n(c1=O)C[C@H]1[C@H](CO)[C@@H](C(=O)NC3CCCC3)N(C(=O)C3CC3)[C@@H]21 (mixture of isomers)	·	·	21	·	0	-9
Cc1cccc(S(=O)(=O)N2[C@@H]3CNC[C@H]2C3c2ccc(-c3ccccc3C)cc2)c1 (stereo partly specified)	-3	·	-7	·	0	59*!
COc1ccc(S(=O)(=O)n2nc(OC(=O)c3ccc(C)cc3)cc2N)cc1	6	19	·	59*	·	·
C[C@@H]1CCCCO[C@@H](CN(C)S(C)(=O)=O)[C@H](C)CN([C@H](C)CO)C(=O)c2cc(NS(=O)(=O)c3cn(C)cn3)ccc2O1	·	·	-23	·	0	3
COCCn1c(Cc2ccccc2)nnc1SCC(=O)Nc1oc(C)c2c(C)n[nH]c(=O)c12	3	6	1	57*	0	-4
C[C@H](CO)N1C[C@H](C)[C@@H](CN(C)S(=O)(=O)c2cccs2)Oc2c(NC(=O)CCCN(C)C)cccc2C1=O	·	·	·	·	0	·
COc1ccc(C(=O)N=c2nc3ccccn3s2)cc1	4	97*	·	79*	·	·
C/C(N=Nc1nc2ccccc2s1)=N\Nc1ccccc1O	3	80*	-7	7	0	1
CCOC(=O)c1c(CSC(=N)N)n(-c2ccc(C)cc2)c2cc(Br)c(OC(C)=O)cc12	-2	92*	·	33	·	·
O=C1C(=Cc2ccccn2)CCc2ccccc21	·	54*	5	-25	0	-44
CO[C@H]1O[C@H](CO)[C@@H](OC(=O)Nc2ccccc2)[C@H](OC(=O)Nc2ccccc2)[C@H]1OC(=O)Nc1ccccc1	·	·	·	·	·	-4
O=C(NCc1cccnc1)c1c[nH]c2cc3c(cc2c1=O)OCCO3	17	70*	·	49	·	·
C[C@H](CO)N1C[C@H](C)[C@@H](CN(C)C(=O)C2CCC2)Oc2ncc(-c3cccc(C#N)c3)cc2C1=O	·	·	-1	·	0	-3
O=C(N/N=C/c1sc(N2CCOCC2)nc1-c1ccccc1)c1ccccc1Cl	-22	-7	24	8	0	1
